Screens from PubChem BioAssay.
Shown are actives, neighbours in structure and some others; about 3.8% of the full set was active somewhere.
KCNQ1 pot = human KCNQ1 channel potentiation or activation. B-score at 10 µM. AID 2648. P51787. CHO-K1 KCNQ1, thallium flux FluxOR fluorescence; hits give high values. hit rate 0.35% among 310,000;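 active means fluorescence ratio B-score, a plate-corrected score, at least three library SD, with initial intensity B-score within 5 SD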
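Assay system: stable KCNQ1 CHO-K1 line; medium: assay buffer, equal DMSO in all wells; timing: 90 min dye loading and 20 min compound exposure, both at room temperature; technique: kinetic FluxOR thallium fluorescence, 10-s 1-Hz baseline, 110-s post-stimulus read; read-out basis: B score of baseline-normalized fluorescence ratio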
hERG rescue = compounds protecting human hERG from proarrhythmic drug block | CHO-hERG, FluxOR thallium flux, dofetilide IC70 present | activation (rescue from dofetilide block), less the hit threshold, % at 10 µM | hit rate 0.51% among 310,000;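 active means activation above the mean of controls blocked by dofetilide plus 5 SD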;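 further: thallium influx through hERG after potassium depolarization seen as dye fluorescence rise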
KCNQ1 inh = blocks the human KCNQ1 potassium channel; hit rate 1.3% among 310,000; P51787; B-score at 10 µM; AID 2642; CHO-K1 KCNQ1, FluxOR thallium flux fluorescence; hits give high values;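 active means compounds whose thallium flux B-score, printed positive for inhibition, exceeds three library SD while starting fluorescence stays within three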;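 further: channel opened by potassium depolarization with thallium stimulus after 20 min compound exposure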
Kir21 block = blocks the mouse Kir2.1 inward-rectifier potassium channel | AID 1672 | B-score at 10 µM | P35561 | HEK293-Kir2.1, FluxOR thallium flux fluorescence; hits give low values | hit rate 0.85% among 310,000;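 active means fluorescence ratio B-score at or below minus 3 SD of library scores, with starting-brightness B-score within 2 SD, cut at about -4.2 in these data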;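 further: channel flux triggered by added potassium and thallium sulfate stimulus; B-score of peak minus minimum fluorescence over baseline after thallium stimulus; more negative B-score means stronger Kir2.1 block with less thallium influx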
Target sequence (P35561 whole entry, looked up): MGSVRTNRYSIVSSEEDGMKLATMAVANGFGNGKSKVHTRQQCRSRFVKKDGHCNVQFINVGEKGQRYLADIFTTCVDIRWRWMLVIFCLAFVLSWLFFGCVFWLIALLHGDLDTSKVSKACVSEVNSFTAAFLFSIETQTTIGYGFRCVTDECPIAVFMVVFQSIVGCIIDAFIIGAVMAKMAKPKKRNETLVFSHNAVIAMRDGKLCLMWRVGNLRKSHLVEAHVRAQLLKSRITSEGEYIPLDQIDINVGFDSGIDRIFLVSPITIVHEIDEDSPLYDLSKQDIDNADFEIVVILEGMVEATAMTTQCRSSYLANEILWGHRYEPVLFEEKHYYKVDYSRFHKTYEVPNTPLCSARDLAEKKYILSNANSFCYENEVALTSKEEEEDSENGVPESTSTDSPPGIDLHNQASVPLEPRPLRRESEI
KCNK3 block = human KCNK3 channel inhibition, primary screen; O14649; CHO-KCNK3 thallium flux, FluxOR fluorescence; hits give low values; B-score at 10 µM; hit rate 0.84% among 340,000; AID 602410;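 active means B-score under library mean minus 4 SD, starting fluorescence ratio at most library mean plus 5 SD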;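 further: more negative B-score means stronger inhibition of thallium flux through KCNK3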
KCNK9 inh = blocks the human KCNK9 two-pore domain potassium channel. hit rate 1.2% among 310,000. Q9NPC2. HEK293 KCNK9, FluxOR thallium flux fluorescence; hits give low values. B-score at 10 µM;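 active means ratio B-score over 3 SD below the library mean, with starting fluorescence within 5 SD of its mean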;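 further: negative B-score means less thallium flux so channel inhibition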
An asterisk follows results filed as active.

Results for CC(NC(=S)NC(=O)c1ccccc1Br)c1ccccc1 (stereo not given) ?
KCNQ1 pot: 8*; hERG rescue: 0; KCNQ1 inh: inactive; Kir21 block: 2.2; KCNK3 block: inactive; KCNK9 inh: inactive

What do the screens show for `Oc1cccc2c(NC(=S)Nc3ccc(SC(F)F)cc3)cccc12`?
KCNQ1 pot: inactive; hERG rescue: -11; KCNQ1 inh: 11*; Kir21 block: 0.3; KCNK3 block: inactive; KCNK9 inh: inactive

What do the screens show for `CCC(/C=N/NC(=O)CCCCC(=O)N/N=C/C(CC)CC)CC`?
KCNQ1 pot: inactive; hERG rescue: -10; KCNQ1 inh: inactive; Kir21 block: 1.4; KCNK3 block: inactive; KCNK9 inh: inactive

How did COc1ccccc1OCCCCCc1c(C)n[nH]c1C do in these assays?
KCNQ1 pot: inactive; hERG rescue: -16; KCNQ1 inh: inactive; Kir21 block: -1.4; KCNK3 block: inactive; KCNK9 inh: inactive

How did O=C(C1CCN(S(=O)(=O)c2cccc3cccnc23)CC1)N1CCN(C2CCCC2)CC1 do in these assays?
KCNQ1 pot: inactive; hERG rescue: -3; KCNQ1 inh: inactive; Kir21 block: -1.8; KCNK3 block: inactive; KCNK9 inh: inactive

What do the screens show for `Cc1ccccc1NC1=NC(=S)N(c2ccccc2)C12CCCCC2`?
KCNQ1 pot: 15*; hERG rescue: 12*; KCNQ1 inh: inactive; Kir21 block: 0.32; KCNK3 block: inactive; KCNK9 inh: inactive

What do the screens show for `CCOc1cc(/C=C2\C(=O)N(CCc3ccc(OC)c(OC)c3)C(C)=C2C(=O)OC)ccc1O`?
KCNQ1 pot: inactive; hERG rescue: -13; KCNQ1 inh: inactive; Kir21 block: 0.44; KCNK3 block: inactive; KCNK9 inh: inactive

How did COc1ccc(OC)c(/C=C/C(=O)N2CCN(S(=O)(=O)c3cc(C)ccc3C)CC2)c1 do in these assays?
KCNK3 block: inactive

How did CCN1CCN(C(=O)c2cc3c(s2)-c2c(C)cccc2OC3)CC1 do in these assays?
KCNQ1 pot: inactive; hERG rescue: -11; KCNQ1 inh: inactive; Kir21 block: 0; KCNK3 block: inactive; KCNK9 inh: inactive

How did COc1ccc(/C=N/NC(=O)c2cccc(C(=O)N/N=C/c3ccc(OC)c(OC)c3)n2)cc1OC do in these assays?
KCNQ1 pot: inactive; hERG rescue: -9; KCNQ1 inh: inactive; Kir21 block: -0.01; KCNK3 block: inactive; KCNK9 inh: inactive

How did O=C(Cc1cccs1)Nc1nc(-c2ccc(F)c(F)c2)cs1 do in these assays?
KCNQ1 pot: inactive; hERG rescue: -6; KCNQ1 inh: inactive; Kir21 block: 0.5; KCNK3 block: inactive; KCNK9 inh: inactive

How did Cc1cccc(N2CCN(C(=O)Cn3sc4nc(C)cc(C)c4c3=O)CC2C)c1 (stereo not given) do in these assays?
KCNQ1 pot: 14*; hERG rescue: -8; KCNQ1 inh: inactive; Kir21 block: -2.1; KCNK3 block: inactive; KCNK9 inh: inactive

What do the screens show for `COC(=O)C1CC(O)CN1C(=O)NC1CCCCC1` (stereo not given)?
KCNQ1 pot: inactive; hERG rescue: -12; KCNQ1 inh: inactive; Kir21 block: -0.45; KCNK9 inh: inactive

Results for NC(=O)CSc1nnc(-c2cccs2)n1Cc1ccco1 ?
KCNQ1 pot: inactive; hERG rescue: -9; KCNQ1 inh: inactive; Kir21 block: 1.2; KCNK3 block: inactive; KCNK9 inh: inactive

What do the screens show for `Cn1nc(C(=O)OCC(=O)Nc2ccccc2[N+](=O)[O-])c2ccccc2c1=O`?
KCNK3 block: inactive

How did CCOc1ccc(NC(C)c2cc(Cl)ccc2O)cc1 (stereo not given) do in these assays?
KCNQ1 pot: inactive; hERG rescue: -5; KCNQ1 inh: inactive; Kir21 block: 0.66; KCNK3 block: inactive; KCNK9 inh: inactive

What do the screens show for `CCCCn1c(NC(=O)c2ccccc2)c(C#N)c2nc3ccccc3nc21`?
KCNK3 block: inactive

How did COc1cccc(CNCC(O)COc2ccc(C(=O)c3ccccc3)cc2)c1 (stereo not given) do in these assays?
KCNQ1 pot: inactive; hERG rescue: -9; KCNQ1 inh: inactive; Kir21 block: -5.4*; KCNK3 block: inactive; KCNK9 inh: inactive

What do the screens show for `COC(=O)/C=C/S(=O)(=O)c1ccc(NC(C)=O)cc1`?
KCNQ1 pot: inactive; hERG rescue: -21; KCNQ1 inh: 6*; Kir21 block: -2.1; KCNK3 block: inactive; KCNK9 inh: inactive

Results for COc1cnc(-c2ccccn2)nc1Oc1ccc(Cl)c2ccccc12 ?
KCNQ1 pot: inactive; hERG rescue: -4; KCNQ1 inh: inactive; Kir21 block: 1.3; KCNK3 block: inactive; KCNK9 inh: -8.1*

Results for OC(c1cc(-c2ccc(Cl)cc2)nc2ccccc12)C1CCCCN1 (stereo not given) ?
KCNQ1 pot: inactive; hERG rescue: -15; KCNQ1 inh: inactive; Kir21 block: -5.4*; KCNK3 block: inactive; KCNK9 inh: inactive

What do the screens show for `O=C(c1ccccc1)c1cc([N+](=O)[O-])ccc1N1CCOCC1`?
KCNQ1 pot: inactive; hERG rescue: -5; KCNQ1 inh: inactive; Kir21 block: -1.3; KCNK3 block: inactive; KCNK9 inh: inactive

Results for O=C1CCSc2ccc(Cl)cc2N1Cc1ccc(Cl)cc1 ?
KCNQ1 pot: inactive; hERG rescue: -11; KCNQ1 inh: inactive; Kir21 block: -2.2; KCNK3 block: inactive; KCNK9 inh: -7.6*

What do the screens show for `Cc1cccc(NC(=S)NC(=O)c2ccco2)c1C`?
KCNQ1 pot: 33*; hERG rescue: 22*; KCNQ1 inh: inactive; Kir21 block: 0.18; KCNK3 block: inactive; KCNK9 inh: inactive

What do the screens show for `O=C(NC(=S)N1CCCC1)c1ccccc1`?
KCNQ1 pot: inactive; hERG rescue: -5; KCNQ1 inh: inactive; Kir21 block: 0.05; KCNK3 block: inactive; KCNK9 inh: inactive

How did Cc1ccc(S(=O)(=O)Oc2ccccc2/C=N/O)cc1 do in these assays?
KCNQ1 pot: inactive; hERG rescue: -5; KCNQ1 inh: inactive; Kir21 block: -6.9*; KCNK3 block: inactive; KCNK9 inh: inactive

Results for O=C(N[C@H]1CCC(=O)N(CCSc2ccc(Br)cc2)CC1)OCc1ccccc1 ?
KCNK3 block: inactive

How did OC(CNC1Cc2ccccc2C1)COc1ccc(Cl)cc1 (stereo not given) do in these assays?
KCNQ1 pot: inactive; hERG rescue: -11; KCNQ1 inh: inactive; Kir21 block: -4.2*; KCNK3 block: inactive; KCNK9 inh: inactive
